27 compounds from ChEMBL document CHEMBL4359856, “Strategies to develop selective CB2 receptor agonists from indole carboxamide synthetic cannabinoids” (Eur J Med Chem, 2019) can be followed below.

The target in test [1] is T1, Cannabinoid receptor 2 (Homo sapiens, UniProt P34972). Nature of the test: Agonist activity at human CB2 receptor expressed in AtT-20 cells at 1 uM measured every 2 secs for 2 mins by FLIPR assay relative to control. It is filed as cell-based. A digest of the protocol: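 In AtT-20 cells stably expressing human CB1 or CB2, membrane-potential dye fluorescence (530/565 nm) was recorded at 37 °C. After vehicle subtraction, the change was taken as % of baseline. The final DMSO concentration was ≤0.1%. EC50 came from four-parameter concentration–response fits. […] Each experiment was run in duplicate, with at least three independent experiments; values are mean ± SEM.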

The target in test [2] is T2, Cannabinoid receptor 1 (Homo sapiens, UniProt P21554). Nature of the test: Agonist activity at human CB1 receptor expressed in AtT-20 cells at 10 uM measured every 2 secs for 2 mins by FLIPR assay relative to control. The test is classed as cell-based. Particulars: read-out: Activity.
For test [3], the target named is T1, Cannabinoid receptor 2. Nature of the test: Agonist activity at human CB2 receptor expressed in AtT-20 cells measured every 2 secs for 2 mins by FLIPR assay. It is filed as cell-based. A digest of the protocol:
(§1)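 After vehicle subtraction, the change was taken as % of baseline. The final DMSO concentration was ≤0.1%. EC50 came from four-parameter concentration–response fits. Each experiment was run in duplicate, with at least three independent experiments; values are mean ± SEM.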

Test [4] has as its target T2, Cannabinoid receptor 1. Nature of the test: Agonist activity at human CB1 receptor expressed in AtT-20 cells measured every 2 secs for 2 mins by FLIPR assay. It is filed as cell-based. A digest of the protocol:
as §1

A short description of test [5]: Selectivity index, ratio of EC50 for human CB1 receptor expressed in AtT-20 cells to EC50 for human CB2 receptor expressed in AtT-20 cells.
The target in test [6] is T2, Cannabinoid receptor 1. The test is described as follows: Agonist activity at human CB1 receptor expressed in AtT-20 cells at 1 uM measured every 2 secs for 2 mins by FLIPR assay relative to control. The test is classed as cell-based. The method in brief: as §1
In test [7] the target is T1, Cannabinoid receptor 2. Nature of the test: Agonist activity at human CB2 receptor expressed in AtT-20 cells at 10 uM measured every 2 secs for 2 mins by FLIPR assay relative to control. It is filed as cell-based.

A value given as a limit tells only on which side of the number the result lay.

T2 sequence (P21554 whole entry): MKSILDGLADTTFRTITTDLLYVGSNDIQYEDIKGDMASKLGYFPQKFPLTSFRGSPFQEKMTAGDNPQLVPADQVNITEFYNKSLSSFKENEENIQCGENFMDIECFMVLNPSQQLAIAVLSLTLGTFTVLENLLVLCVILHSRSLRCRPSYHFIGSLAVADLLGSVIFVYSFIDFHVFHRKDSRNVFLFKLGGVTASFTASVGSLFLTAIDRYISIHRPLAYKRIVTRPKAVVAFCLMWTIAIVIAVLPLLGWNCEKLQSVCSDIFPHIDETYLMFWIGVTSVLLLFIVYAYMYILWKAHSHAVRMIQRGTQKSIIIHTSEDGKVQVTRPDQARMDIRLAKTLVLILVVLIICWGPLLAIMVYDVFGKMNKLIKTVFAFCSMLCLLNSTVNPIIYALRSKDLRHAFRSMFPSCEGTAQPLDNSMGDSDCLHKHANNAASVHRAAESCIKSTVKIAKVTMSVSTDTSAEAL
T1 sequence (P34972 whole entry): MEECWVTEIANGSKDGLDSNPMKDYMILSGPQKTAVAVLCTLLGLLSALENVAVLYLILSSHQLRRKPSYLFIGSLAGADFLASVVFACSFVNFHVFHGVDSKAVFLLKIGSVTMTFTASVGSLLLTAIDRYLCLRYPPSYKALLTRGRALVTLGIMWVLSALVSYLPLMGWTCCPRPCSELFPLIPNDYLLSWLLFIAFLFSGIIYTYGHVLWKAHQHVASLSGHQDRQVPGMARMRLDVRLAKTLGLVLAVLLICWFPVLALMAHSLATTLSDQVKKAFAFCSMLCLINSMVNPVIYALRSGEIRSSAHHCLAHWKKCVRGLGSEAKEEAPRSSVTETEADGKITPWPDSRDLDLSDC

As a reminder, the Emax is the maximal effect, on the per cent scale that the assay sets. The term EC50 denotes the concentration giving half of the maximal effect. Take `CCCCCn1c(C(=O)N[C@H](C(N)=O)C(C)C)cc2ccccc21`: the Emax in test [1] is 74%. Also, the activity at 10 µM in test [2] was less than 50%. Also, in test [3], the 50% effective concentration (EC50) came out at 741 nM.
Regarding `CCCCCn1nc(C(=O)NC23CC4CC(CC(C4)C2)C3)c2cccnc21`, the Emax in test [1] amounted to 104%. For the same compound, the 50% effective concentration (EC50) in test [4] was determined as 824 nM; in test [3], 122 nM. Also, the “Ratio EC50” value in test [5] amounted to 7. This compound had an Emax at 1 µM in test [6] of 97%.
In turn, `CCCCCn1cc(C(=O)NC(C)(C)c2ccccc2)c2cccnc21` had a maximal response (Emax) in test [1] of 96%. Further, the values for the 50% effective concentration (EC50) in test [4] and in test [3] were 35 nM and 104 nM, respectively. The compound further gave a maximal response (Emax) at 1 µM in test [6] of 106%.
For `CCCCCn1cc(C(=O)N[C@H](C(=O)OC)C(C)C)c2cccnc21`, in that order: 98%, 56 nM, 15 nM and 97%.
As for `CCCCCn1cc(C(=O)N[C@H](C(N)=O)C(C)C)c2cccnc21`, the Emax in test [1] was found to be 103%. The values for the EC50 in test [4] and in test [3] were 121 nM and 58 nM, respectively. In test [6], the maximum response (Emax) at 1 µM came out at 117%.
Consider `CCCCCn1c(C(=O)N[C@H](C(=O)OC)C(C)(C)C)cc2ccccc21`, for which, in test [2], the activity at 10 µM is less than 50%.
The compound `COC(=O)[C@@H](NC(=O)c1cn(CCCCCO)c2ncccc12)C(C)(C)C` yielded an Emax in test [1] of 96%. In addition, the results for the concentration giving a half-maximal response (EC50) in test [4] and in test [3] were 234 nM and 19 nM, respectively. Besides, the Emax at 1 µM in test [6] came to 99%.
As to `COC(=O)[C@@H](NC(=O)c1cc2ccccc2n1CCCCCO)C(C)(C)C`, in test [2], the activity at 10 µM was less than 50%. Further, the Activity in test [7] was less than 50%.
Regarding `CCCCCn1cc(C(=O)N[C@H](C(N)=O)C(C)(C)C)c2cccnc21`, the Emax in test [1] is 94%. Further, the concentration giving a half-maximal response (EC50) in test [4] is 4 nM; in test [3] it was 5 nM. The compound also gave an Emax at 1 µM in test [6] of 110%.
`CC(C)(C)[C@H](NC(=O)c1cc2ccccc2n1CCCCCO)C(N)=O`: in test [2], the activity at 10 µM was less than 50%.
In turn, `CC(C)(NC(=O)c1cn(CCCCCO)c2ncccc12)c1ccccc1` had an Emax in test [1] of 95%. Further, the EC50 in test [4] turned out to be 466 nM; in test [3], 152 nM. Further, the Emax at 1 µM in test [6] came to 110%.
As to `CCCCCCC(C)(C)c1ccc([C@@H]2C[C@H](O)CC[C@H]2CCCO)c(O)c1`, the Emax in test [1] amounted to 106%.
As to `CC(C)(NC(=O)c1cc2ccccc2n1CCCCCO)c1ccccc1`, the maximum response (Emax) in test [1] came out at 88%. For the same compound, the activity at 10 µM in test [2] was less than 50%. Also, in test [3], a half-maximal effect (EC50) was put at 217 nM.
The matching figures for `CCCCCn1c(C(=O)N[C@H](C(=O)OC)C(C)C)cc2ccccc21`: 74%, less than 50% and 713 nM.
`CCCCCn1cc(C(=O)NC23CC4CC(CC(C4)C2)C3)c2ccccc21` returned a maximal response (Emax) in test [1] of 85%. For the same compound, the concentration giving a half-maximal response (EC50) was 74 nM in test [4] and 96 nM in test [3]. This compound also came in with an Emax at 1 µM in test [6] of 108%.
`CCCCCn1c(C(=O)NC23CC4CC(CC(C4)C2)C3)cc2ccccc21`: in test [2], the activity at 10 µM is less than 50%.
With `CC(C)(C)[C@H](NC(=O)c1cn(CCCCCO)c2ncccc12)C(N)=O`, the maximum response (Emax) in test [1] stood at 96%. Further, the half-maximal effective concentration (EC50) in test [4] was determined as 491 nM; in test [3], 50 nM. This compound showed an Emax at 1 µM in test [6] of 98%.
`CCCCCn1cc(C(=O)NC23CC4CC(CC(C4)C2)C3)c2cccnc21` registered a maximal effect (Emax) in test [1] of 101%. For the same compound, the EC50 was 152 nM in test [4] and 43 nM in test [3]. In addition, the “Ratio EC50” value in test [5] is given as 3.5. Besides, in test [6], the Emax at 1 µM was found to be 75%.
`CCCCCn1c(C(=O)N[C@H](C(N)=O)C(C)(C)C)cc2ccccc21` showed a maximum response (Emax) in test [1] of 73%. Further, the activity at 10 µM in test [2] was less than 50%. The concentration for a half-maximal effect (EC50) in test [4] was more than 10000 nM; in test [3], 189 nM.
The compound `O=C(NC12CC3CC(CC(C3)C1)C2)c1cn(CCCCCO)c2ncccc12` had an Emax in test [1] of 93%. Besides, the activity at 10 µM in test [2] was less than 50%. The EC50 in test [4] was more than 10000 nM; in test [3] it was 49 nM.
Turning to `CCCCCn1c(C(=O)NC(C)(C)c2ccccc2)cc2ccccc21`, in test [2], the activity at 10 µM is less than 50%.
The compound `CCCCCn1cc(C(=O)N[C@H](C(=O)OC)C(C)(C)C)c2cccnc21` showed an Emax in test [1] of 102%. The EC50 was 1.7 nM in test [4] and 4.3 nM in test [3]. Also, the maximum response (Emax) at 1 µM in test [6] is 103%.
`COC(=O)[C@@H](NC(=O)c1cc2ccccc2n1CCCCCO)C(C)C`: in test [2], the activity at 10 µM was less than 50%. The same compound yielded an Activity in test [7] of less than 50%.
`CC(C)(C)[C@H](NC(=O)c1cc2ccccc2n1CCCCC(F)F)C(N)=O` had an Emax in test [1] of 128%. The activity at 10 µM in test [2] is less than 50%. For the same compound, a half-maximal response in test [3] (EC50) required 5460 nM.
In the case of `CCCCCn1c(C(=O)NC23CC4CC(CC(C4)C2)C3)cc2cccnc21`, in test [2], the activity at 10 µM is less than 50%. The Activity in test [7] is less than 50%.
In the case of `CCCCCn1cccc2c(C(=O)NC34CC5CC(CC(C5)C3)C4)cnc1-2`, the activity at 10 µM in test [2] is less than 50%. In test [7], this compound came in with an Activity of less than 50%.
With `CC(C)[C@H](NC(=O)c1cc2ccccc2n1CCCCCO)C(N)=O`, in test [2], the activity at 10 µM is less than 50%. The Activity in test [7] was less than 50%.
